According to the EternaBench riboswitch data:

Tested on: MS2 coat protein
Experiment: apparent Kd, MS2 coat protein; higher = weaker binding; RNA-MaP array; FMN 200 µM where present
How it was run: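 Designs were transcribed by stalled E. coli RNA polymerase on Illumina sequencing-chip clusters. They were titrated with SNAP-549-labelled MS2 coat protein from 0.7 or 1.5 nM, doubling to 3 µM, in 100 mM Tris-HCl pH 7.5, 80 mM KCl, 4 mM MgCl2, BSA, DTT, yeast tRNA and Tween-20, without and then with constant ligand. The apparent Kd is the median of filtered per-cluster fits after normalisation of green signal to red-channel RNA signal and control-cluster median Fmax.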

[1] = designed as: OFF switch for flavin mononucleotide, no ligand
[2] = ligand present: flavin mononucleotide, designed as: OFF switch for flavin mononucleotide
[3] = designed as: ON switch for flavin mononucleotide, no ligand
[4] = ligand present: flavin mononucleotide, designed as: ON switch for flavin mononucleotide

AAAUUAGGGAGAGGAUAUUGACAUGAGGAUCACCCAUGUAUUUGGGAGUGUUUACUGAAUUCUUACGAGAAGGCUUACGAAAUU
apparent Kd [1]: 320 nM
apparent Kd [2]: 255 nM

GCGAGUACGAGAGGAUAUUGACAUGAGGAUCACCCAUGUAUUUGGGAGUGUUCACUGAAUUCUUACGAGAAGGCUCGUACACGC
apparent Kd [1]: 244 nM
apparent Kd [2]: 252 nM

AAAAUGUAAGGAUAUCGUCCCGUAAAUAUCGGGAAAAUUGUCGAGAAGGUACAUGAGGAUCACCCAUGUUCCUG
apparent Kd [1]: 16.7 nM
apparent Kd [2]: 18.2 nM

GACAAACAUGAGGAUCACCCAUGUUCAGACGAACAAGGAUAUGUGUGGAAACCGUACUAUACAGAAGGUGUCUGUC
apparent Kd [3]: 39.7 nM
apparent Kd [4]: 23.8 nM

AACCUAUUACAGAAGGCCAGCUACAUGAGGAUCACCCAUGUCGAGUCAUGGAGGAUAUGUAGUAAUUUACUCACAGAUGAGUGA
apparent Kd [3]: 22.9 nM
apparent Kd [4]: 5.07 nM

GGAAGACAAAGUCUUCCAUAACGAACAUGAGGAUCACCCAUGUAGGAUAUGCUACUCAAAGAGUAGCAGAAGGACAUGUGUCUU
apparent Kd [1]: 28.1 nM
apparent Kd [2]: 129 nM

CAUUCAAGCCAGAAGGAGUACACUACAUGAGGAUCACCCAUGUCUAAUACUAGGAUAUGGGCAUCUGGUAAUGUCUAAGGUGCG
apparent Kd [3]: 111 nM
apparent Kd [4]: 128 nM

CGCAAUGAUGGUAGUAAUAGAGCAUAGGAUAUGCUUGUACAUGAGGAUCACCCAUGUUAUAUUUUGCAGAAGGGUGUAAUUGCG
apparent Kd [3]: 309 nM
apparent Kd [4]: 159 nM

AGCUACGUUUCGUAGCAGCUAGGUGAGGAUAUCCUUUUACAUGAGGAUCACCCAUGUUAGCCAUGGGAGAAGGCGCCUAGAAAG
apparent Kd [3]: 498 nM
apparent Kd [4]: 37.7 nM

GUCAGCUCGUGAGGAUAUACAUCACUGCUUCGGCAGUGUAUUAAAAUAACAUGAGGAUCACCCAUGUAGAAGGCACGAGCUGAU
apparent Kd [1]: 4.69 nM
apparent Kd [2]: 5.51 nM

UCCCUUGCUGGAGGAUAUCGCACAUGAGGAUCACCCAUGUCGGCACUCGGGCGCAUCCUCUUGGACGAGAAGGCCAGGAGGUAC
apparent Kd [1]: 179 nM
apparent Kd [2]: 79.4 nM

CACUUGGCAGGAUAUGCAAUUUUAGACAUGAGGAUCACCCAUGUGAUCAUUCCAUAUUAUGCAGAAGGGCCUAAAC
apparent Kd [1]: 199 nM
apparent Kd [2]: 747 nM

AUAAAACAUGAGGAUCACCCAUGUCAACAAAGUCGAGGAUAUGGGCAAAUAAAAUAAGAACCAGAAGGCGUAUAAU
apparent Kd [4]: 94.3 nM

UGCGCUGAGGGAGGAUAUGACAUGAGGAUCACCCAUGUGAUAGGUUUCUUGUCAGAAGGCCCGCGUGUACCGAAUUAGGUUCGC
apparent Kd [1]: 55.6 nM
apparent Kd [2]: 404 nM

UUAUUUGUACAAGGAUAUCUAUUAUAUUCACGUCCUACAUGAGGAUCACCCAUGUUAUAUAUUUUAGAGAAGGUGUAUUGUCUG
apparent Kd [3]: 31.9 nM
apparent Kd [4]: 35.3 nM

AGCAUGCUAGGAUAUACGGGACAUUAGGGUUUGUCGUGUGGACAUGAGGAUCACCCAUGUAGAAGGAGCGUGCA
apparent Kd [1]: 54.4 nM
apparent Kd [2]: 228 nM

AUGCCUUAUGUAGGAUAUGCAUAGAGUUGCUAUGCAGAAGGACAUGAGGAUCACCCAUGUAUGUAUACCAUACAUAUCUGGCAU
apparent Kd [1]: 35.6 nM
apparent Kd [2]: 316 nM

UGGAUCAUGGGAGGAUAUCCUCAAGAGACAUGAGGAUCACCCAUGUAUUAUAAGCCUAAUGGCAUGGAGAAGGCCCAUGAUCCU
apparent Kd [3]: 377 nM
apparent Kd [4]: 54 nM

CAAUAUAGCACAGGAUAUGUCUCGUUUACAUGAGGAUCACCCAUGUCCGAAACAGAAGGGUGACCCGAUAUAGGACGUUGGGUG
apparent Kd [3]: 121 nM
apparent Kd [4]: 28.9 nM

ACAUGAGGAUCACCCAUGUAUUUGUAGGAUAUACUCUAUUGUUUAUUACUCUAGUUAAAAUGUUUGUAGAAGGACAUUACAUGA
apparent Kd [1]: 6.81 nM
apparent Kd [2]: 7.38 nM

CGGUACUGAGGAUAUACAUGAGGAUCACCCAUGUGUUCUAGCUAGCGUACUGGCAUUUGUAGAAGGCGGUGCUG
apparent Kd [1]: 15 nM
apparent Kd [2]: 56.4 nM

GUCAGCUCGUGAGGAUAUACAACACUGCUUCGACAGUGUAUUAAGAUCACAUGAGGAUCACCCAUGUAGAAGGCACGAGCUGAU
apparent Kd [1]: 13.6 nM
apparent Kd [2]: 211 nM

CUUUGGAUGUCAGGAUAUUGAAUCAUGGAUGGUAUCUUACAGUCUUACAUGAGGAUCACCCAUGUCGAGAAGGGAUAUCAGCUC
apparent Kd [1]: 6.15 nM
apparent Kd [2]: 10.5 nM
